# An excerpt weighted towards active compounds, which were near 1.9% of everything screened.
# M5 antag: antagonists of human muscarinic M5 receptor (CHRM5). P08912. CHO-hM5 cells, Fluo-8 calcium fluorescence, ACh EC80. inhibition, % at 3 µM. actives 0.59% (n = 360,000);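 active = inhibition above a per-plate cutoff, the mean of that plate's test compounds plus 3 SD, cut at about 27% in these data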;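 also: 0% = acetylcholine EC80 with DMSO and 100% = DMSO without agonist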
# CHRM4 antagonist: antagonists of human muscarinic M4 receptor (CHRM4) | P08173 | CHO-hM4 cells, ACh EC80, Fluo-8 calcium fluorescence | inhibition, % at 3 µM | actives 0.73% (n = 360,000) | AID 624125;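 active = inhibition above its plate's cutoff, the mean inhibition of sample wells plus 3 SD, cut at about 27% in these data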;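 also: 0% = acetylcholine EC80 with DMSO and 100% = DMSO without agonist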
# Target sequence (P08173 whole entry, looked up): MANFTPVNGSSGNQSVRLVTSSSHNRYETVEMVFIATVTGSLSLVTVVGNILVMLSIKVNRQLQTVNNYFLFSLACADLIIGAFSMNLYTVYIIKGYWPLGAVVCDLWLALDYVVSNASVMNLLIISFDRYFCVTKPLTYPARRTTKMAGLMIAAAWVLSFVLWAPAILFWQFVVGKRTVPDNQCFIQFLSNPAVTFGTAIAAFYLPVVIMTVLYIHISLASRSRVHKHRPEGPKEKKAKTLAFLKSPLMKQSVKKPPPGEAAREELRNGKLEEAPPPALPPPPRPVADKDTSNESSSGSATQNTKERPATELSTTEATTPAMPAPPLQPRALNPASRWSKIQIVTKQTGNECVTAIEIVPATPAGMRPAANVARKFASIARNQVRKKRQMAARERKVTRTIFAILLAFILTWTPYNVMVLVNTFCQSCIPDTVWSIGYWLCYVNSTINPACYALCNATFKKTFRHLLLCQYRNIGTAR
# CHRM4 PAM: positive allosteric modulators of human muscarinic M4 receptor; P08173; actives 0.4% (n = 360,000); CHO-K1 hM4/Gqi5, Fluo-8 calcium fluorescence, ACh EC20; 0% = ACh EC20, 100% = maximal ACh; activation, % at 3 µM;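 active = activation above its plate's cutoff, the mean activation of sample wells plus 3 SD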
# M5 ag: CHRM5 agonism in calcium assay | P08912 | CHO-K1 hM5 cells, Fluo-8 calcium fluorescence; 0% DMSO wells, 100% maximal acetylcholine response | activation, % at 3 µM | actives 0.19% (n = 360,000) | AID 624037;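 active = activation above the run's mean over test compounds plus 3 SD, cut at about 23% in these data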;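 also: signal is peak over basal fluorescence ratio across the kinetic read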
# CHRM5 PAM: potentiates acetylcholine response at human M5 receptor; actives 0.3% (n = 360,000); P08912; activation, % at 3 µM; CHO-K1 hM5, Fluo-8 calcium, ACh EC20 PAM; 0% = ACh EC20, 100% = ACh EC100;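 active = activation above the run cutoff, the mean activation of all test compounds plus 3 SD, cut at about 18% in these data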
#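 Assay system: CHO-K1 hM5 cells / Incubation: Fluo-8 loading 80 min at 37 °C plus 30 min room temperature / Technique: Fluo-8 calcium dye fluorescence, kinetic read / Repeats: single replicate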
# CHRM4 agonist: agonists of human muscarinic M4 receptor (CHRM4). actives 0.14% (n = 360,000). activation, % at 3 µM. CHO-K1 hM4/Gqi5, Fluo-8 calcium fluorescence; vehicle 0%, full acetylcholine response 100%. P08173;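 active = activation above the run mean over all test wells plus 3 SD, cut at about 32% in these data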;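 also: peak over basal fluorescence ratio per well then scaled between controls; 0% = DMSO wells and 100% = acetylcholine at EC100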
# * marks the source's active call; other numbers are inactive results.
SMILES,M5 antag,CHRM4 antagonist,CHRM4 PAM,M5 ag,CHRM5 PAM,CHRM4 agonist
Cc1ccccc1NS(=O)(=O)c1ccc(NC(=O)c2ccco2)cc1,-14.4,-8.8,-3.0,-1.9,28.1*,4.5
CSc1ccccc1NC(=O)COC(=O)c1c[nH]c(=O)[nH]c1=O,4.1,1.0,5.9,-0.5,-2.2,0.5
O=C(O)C1C=CC(C(=O)O)c2ccccc21 (stereo unspecified),-4.7,-10.2,3.2,0.4,3.3,0.2
CCOC(=O)Nc1cc(N)ncn1,-0.8,-8.8,-1.6,5.6,4.1,0.8
O=C(Nc1ccccc1Cl)N1CCCN(c2nc(-c3ccccc3)ns2)CC1,15.7,-0.8,-38.2,1.8,-28.5,14.5
CC(C)N(C(=O)[C@H]1C[C@H](CC(=O)NCCN2CCOCC2)C(=O)N2CCc3c([nH]c4cc(-c5ccco5)ccc34)[C@]12C)C(C)C,-9.7,3.1,3.9,-1.3,3.3,1.8
CC(=O)Nc1nc(Cn2nnc(-c3ccc4c(c3)OCO4)n2)nc(N(C)C)n1,7.0,0.0,7.8,-0.3,-2.8,3.2
COc1ccccc1N1C(=O)N(CC(=O)C(C)(C)C)c2ccccc2S1(=O)=O,9.5,3.6,-2.5,0.0,-0.7,1.4
CC1(C(=O)Nc2nccs2)CCN1C(=O)C1(c2ccccc2)CC1 (stereo unspecified),-7.3,-7.6,-6.0,0.1,0.5,1.0
COC(=O)c1sc(SC)c(-c2ccon2)c1C,17.2,4.7,-11.9,-16.0,-13.6,-0.5
O=C(Nc1c(-c2ccc3c(c2)OCO3)[nH][nH]c1=O)c1cccc(C(F)(F)F)c1,-5.6,-5.8,-1.2,0.3,-4.2,0.4
CCOC(=O)C(Cc1ccnc2ccccc12)=NO,19.4,1.9,-1.2,-3.5,-4.8,6.5
Cn1c(SCC(N)=O)nnc1-c1ccc(S(=O)(=O)N2CCCC2)cc1,10.5,-4.2,-0.1,-3.9,-2.5,2.4
CCOC(=O)CSc1ncnc2c1sc1nc(N3CCOCC3)c3c(c12)CCCC3,-8.7,-4.9,27.7*,0.4,-0.3,0.3
O=C1CN(C(=O)COC(=O)c2ccccc2O)c2ccccc2N1,-2.6,-4.4,1.4,2.2,2.2,1.3
CCCc1nc(SCC(=O)NCC2CCCO2)c2c(=O)n(C)c(=O)n(C)c2n1 (stereo unspecified),18.8,7.4,10.2,-1.9,-5.7,2.3
CCOC(=O)C1=NN(c2ccccc2)C2C(=O)N(c3ccccc3OC)C(=O)C12 (stereo unspecified),27.2*,7.2,-0.8,-2.4,-12.5,1.4
COC(=O)Cc1ccc(OC2(C)CCN(Cc3ccccc3)C2)cc1 (stereo unspecified),12.4,63.3*,-13.2,-2.9,-10.3,-0.1
CCCCN(CC(O)COc1cccc(C)c1)CC(O)COc1cccc(C)c1 (stereo unspecified),-3.0,-27.4,7.8,-4.8,3.9,3.1
COc1ccccc1-c1ccc(/C=C2/C=C(C)OC2=O)o1,1.0,-10.3,6.1,-1.6,1.6,1.8
CC(=O)c1c(C)n(CC(=O)NCc2ccc3c(c2)OCO3)c2ccccc12,28.8*,10.1,-7.6,0.7,-18.0,13.5
Cc1c(CCOC(=O)c2cc([N+](=O)[O-])cc([N+](=O)[O-])c2)sc[n+]1CC(=O)c1ccccc1,2.5,3.6,-9.3,-15.3,4.4,1.2
O=c1[nH]cnc2c1C(c1ccccc1[N+](=O)[O-])c1c(nc[nH]c1=O)O2,-13.5,-0.2,12.7,0.5,20.9*,0.8
Cc1ccc(C(=O)Nc2nc(C(N)Cc3ccc(C(F)(F)F)cc3)cs2)cc1 (stereo unspecified),9.5,7.6,-5.0,6.0,4.7,36.0*
C/C(=N\NC(=O)CSc1nc(C)[nH]c1[N+](=O)[O-])c1ccc(F)cc1,2.7,5.5,-7.1,3.9,1.5,1.4
SMILES,M5 antag,CHRM4 antagonist,CHRM4 PAM,M5 ag,CHRM5 PAM,CHRM4 agonist
Cc1cc(=O)n2nc(N3CCCC3C(=O)NCCCN3CCCCC3)sc2n1 (stereo unspecified),13.1,-5.9,3.2,-0.1,19.5*,0.0
COc1ccc(/C=C/CN2CCC(Oc3ccc(C(=O)N4CCCCC4)cc3)CC2)cc1,34.7*,31.0*,-15.2,-7.7,-15.4,3.9
CC(=O)O/N=C/c1c(C)c(C=O)n2ccccc12,6.7,-5.0,7.9,-1.0,-0.3,-0.3
COc1cc(C(=O)N2CCCCC2c2cc(C(=O)NC(C)C)no2)cc(OC)c1C (stereo unspecified),6.5,2.5,-6.5,0.6,-4.9,4.7
COc1ccc(NC(=O)CSc2ncnc3c2cnn3Cc2ccccc2)cc1,-7.7,8.7,-4.5,0.5,0.8,1.3
CC(C)(C)N(Cc1cc2ccccc2[nH]c1=O)C(=O)C1CCCCC1,78.7*,2.5,1.8,11.4,-0.1,-0.2
CSc1ccc(CN2CCC(Cc3ccccc3)CC2)cc1,1.0,27.7*,-17.8,-24.8,-14.6,0.9
O=C(CSCc1ccc(F)cc1)N1CCN(c2ccccc2)CC1,-3.7,-14.5,30.5*,-4.3,11.9,5.2
c1ccc2c(c1)COc1c3ncccc3nn1-2,0.4,-7.2,1.3,-1.4,1.0,0.8
Cc1cccc(NCC(=O)N/N=C\c2c[nH]c3ccccc23)c1,11.2,28.0*,-11.2,-5.7,-8.2,4.0
Oc1cnn(-c2ccccc2)c1,13.1,11.7,30.9*,-2.9,3.4,1.5
Cc1cccc(NC(=O)COC(=O)c2cccc3c2C(=O)c2ccccc2C3=O)c1C,30.0*,57.3*,-31.8,-1.6,-18.5,-0.7
c1ccc(CNc2nc(NCCOc3ccccc3)c3sccc3n2)cc1,35.4*,53.9*,-15.6,21.4,-20.8,57.8*
CC(C)(C)OC(=O)NC1CC2CCCC(C1)N2Cc1ccccc1 (stereo unspecified),-1.9,83.5*,-16.6,-25.9,-29.1,-0.1
N=C(N)SCC1=CCS(=O)(=O)C1,31.5*,20.8,-9.0,-1.9,-19.6,19.4
Cc1csc(/C(C#N)=N/O)n1,3.1,-3.4,13.6,3.5,-1.0,1.6
N#CCc1ccc(OCCCN2CCC(C(O)(c3ccccc3)c3ccccc3)CC2)cc1,71.1*,59.5*,-13.6,-3.3,-23.6,21.6
COC(=O)c1c(C)[nH]c(C(=O)CN2C(=O)C3CC=CCC3C2=O)c1C (stereo unspecified),3.1,0.3,26.2*,3.9,3.0,3.2
COc1cccc(NC(=O)Nc2ccc(C)c(Cl)c2)c1,33.3*,2.5,-9.8,4.0,-20.1,12.7
COc1ccc(NC(=O)/C(C#N)=C\c2ccc(N3CCOCC3)o2)cc1,38.9*,14.3,-21.7,120.5*,-22.9,37.0*

# Bioassay records (PubChem BioAssay)
